{"data": "Published values of several laboratories", "target": "Serine/threonine-protein kinase pim-3 (PIM3, Homo sapiens, UniProt Q86V86)", "note": "Lines come from different studies, so protocols differ."}
{"Structure (SMILES)": "Cc1cnc(Nc2ccc(C(=O)N3CCC(N4CCCC4)CC3)cc2)nc1-c1cc2ccccc2s1", "assay": "binding, competition with immobilised ligand", "setting": "1 µM", "remaining binding [%]": 60}
{"Structure (SMILES)": "Cc1nccc(COC(=O)N2C[C@@H]3[C@@H](CNC(=O)c4ccc5[nH]nnc5c4)[C@@H]3C2)n1", "assay": "cell-free assay, competition with immobilised ligand", "setting": "1 µM", "remaining binding [%]": 97}
{"Structure (SMILES)": "COc1cnc(Nc2cccc(S(N)(=O)=O)c2)nc1N1CCN(c2ccccc2)C(=O)C1", "assay": "binding, competition with immobilised ligand", "setting": "1 µM", "remaining binding [%]": 100}
{"Structure (SMILES)": "CCc1ccccc1C(=O)Nc1n[nH]c2c(C)c(F)c(C3C(C#N)=C(C)N(C)C(C)=C3C#N)cc12", "assay": "cell-free assay, competition with immobilised ligand", "setting": "1 µM", "remaining binding [%]": 100}
{"Structure (SMILES)": "CC1CCCN1c1nccc(-c2cnn3ncccc23)n1 (stereo not shown)", "assay": "binding", "setting": "1 µM", "remaining binding [%]": 100}
{"Structure (SMILES)": "CN([C@@H]1CCc2c(CC(=O)O)c3cc(S(C)(=O)=O)ccc3n2C1)S(=O)(=O)c1ccc(F)cc1", "assay": "cell-free assay, competition with immobilised ligand", "setting": "1 µM", "remaining binding [%]": 100}
{"Structure (SMILES)": "O=C(c1ccc(Nc2nccc(-c3cc4ccccc4s3)n2)cc1)N1CCC(N2CCCC2)CC1", "assay": "binding, competition with immobilised ligand", "setting": "1 µM", "remaining binding [%]": 78}
{"Structure (SMILES)": "CN(CCCC(F)(F)F)c1nccc(-c2cnn3ncccc23)n1", "assay": "binding", "setting": "1 µM", "remaining binding [%]": 100}
{"Structure (SMILES)": "Nc1ncc2c(n1)-c1c([nH]c3ccc(C#CC4CC4)cc13)CCCC2", "assay": "binding, competition with immobilised ligand", "setting": "1 µM", "remaining binding [%]": 76}
{"Structure (SMILES)": "C[C@@H]1CN(c2ccc3ncc(-c4ccc5[nH]nc(C6CC6)c5c4)n3n2)C[C@H](C)O1", "assay": "binding, competition with immobilised ligand", "setting": "0.5 µM", "remaining binding [%]": 33}
{"Structure (SMILES)": "COc1ccc2c(c1)O[C@H](c1ccc(OC)c(OC)c1)C[C@@H]2NC(=O)C1(c2ccc3c(c2)OC(F)(F)O3)CC1", "assay": "cell-free assay, competition with immobilised ligand", "setting": "1 µM", "remaining binding [%]": 100}
{"Structure (SMILES)": "N#Cc1ccccc1CSc1nnc2c(n1)[nH]c1ccccc12", "assay": "binding, competition with immobilised ligand", "setting": "10 µM", "remaining binding [%]": 74}
{"Structure (SMILES)": "CN(c1nccc(-c2cnn3ncccc23)n1)C1CC1", "assay": "binding", "setting": "1 µM", "remaining binding [%]": 100}
{"Structure (SMILES)": "O=C(NCC1CCOCC1)c1n[nH]cc1NC(=O)c1c(F)cccc1F", "assay": "binding, competition with immobilised ligand", "setting": "1 µM", "remaining binding [%]": 99}
{"Structure (SMILES)": "CSc1cccnc1N1CCN(Cc2nc3ccccc3[nH]2)CC1", "assay": "cell-free assay, competition with immobilised ligand", "setting": "1 µM", "remaining binding [%]": 94}
{"Structure (SMILES)": "N[C@H]1CCN(c2nccc(-c3cnn4ncccc34)n2)C1", "assay": "binding", "setting": "1 µM", "remaining binding [%]": 79}
